Source: article PMC7616001 (Journal of medicinal chemistry, 2022)

Columns and labels:
[1] = system: mitochondria of HeLa cells; assay: Metal content in isolated mitochondria, ICP-MS; assay type: cell-based, human; conditions: 20 μM, 24 h
HeLa [2] = assay: MTT assay, 72 h continuous exposure, HeLa cells; assay type: cell-based, human
Summary of the method: (§1)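 Ovarian lines grown in RPMI with 10% FBS and 1% penicillin/streptomycin; A2780Cis kept on 2 μM cisplatin 3 days each week. HeLa grown in DMEM with the same supplements. 3 × 10^3 cells/well, overnight, then serial dilutions of DMSO stocks (final DMSO ≤0.1%); cisplatin stock in PBS. 72 h continuous exposure, MTT 0.5 mg/mL 3 h, formazan in DMSO, A570 normalised to untreated. IC50 from curves; ≥3 independent experiments.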

ΔΨm of HeLa cells = assay: JC-1 mitochondrial membrane potential assay, flow cytometry; assay type: cell-based, human; conditions: 24 h, even at 1/4 × IC50/24h (10 μM)
ROS level in HeLa cells = assay: H2DCF-DA intracellular ROS assay; assay type: cell-based, human; conditions: 10 μM, 1-8 h
Summary of the method: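 HeLa plated at 10 × 10^3 per well, grown overnight, then exposed to 10 μM test compound for 1, 2, 4 or 8 h. Washed with PBS and loaded with 10 μM H2DCF‑DA for 30 min. Washed again, phenol red‑free DMEM added, fluorescence read immediately. Three biological replicates.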

[3] = system: zebrafish sub-intestinal venous plexus (SIVP) angiogenesis; assay: Zebrafish SIVP angiogenesis model; assay type: in vivo, zebrafish (Danio rerio); conditions: 20/30/40 μM from 26 hpf, imaged at 72 hpf
Summary of the method: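 Test compound stock 5 mM in DMSO, diluted in E3 to final 20, 30 or 40 μM; DMSO vehicle at 10 μL/mL E3. Four 26 hpf Tg(etv2:EGFP) embryos per 1 mL. Raised to 72 hpf at 28 °C for confocal analysis of the sub‑intestinal venous plexus.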

[4] = Stability in RPMI-1640 cell culture medium by UPLC; assay type: physicochemical
Summary of the method: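 Test compound incubated in RPMI‑1640 and monitored by UPLC. Run twice, each with three replicates.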

ER of HeLa cells = assay: ER imaging of ER-RFP-labeled HeLa cells; assay type: cell-based, human
Summary of the method: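 HeLa cells transduced with a CellLight ER-RFP BacMam 2.0 construct, replated on glass-bottom dishes overnight, then treated with test compound (20 or 40 μM) for 8 h or 24 h. A platinum–ferrocene complex (40 μM) served as positive control. After PBS washes, confocal images were taken in phenol red-free medium (ex 543 nm, em 584–655 nm) at constant exposure.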

HeLa [5] = assay: 72 h crystal violet; assay type: cell-based, human
Summary of the method: (§2)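 Seeding and dosing as for MTT: 3 × 10^3 cells/well, overnight, final DMSO ≤0.1%, 72 h exposure. Wells washed with PBS and fixed in 4% paraformaldehyde for 15 min. Crystal violet stained, dried, dissolved in 96% ethanol and A570 read. IC50 derived from dose–response curves.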

HeLa cells [6] = assay: Whole cell uptake by ICP-MS; assay type: cell-based, human; conditions: 10 μM
Summary of the method: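 2 × 10^6 cells per 60 mm plate, grown overnight. Incubated 4 h in fresh medium containing 10 μM test compound. Washed three times with PBS, detached with trypsin and counted for per‑cell metal uptake.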

HeLa cells [7] = assay: Annexin-V/PI dual staining flow cytometry; assay type: cell-based, human; conditions: 24 h
[8] = system: O2•− radicals in HeLa cells; assay: Flow cytometric quantification of superoxide radicals with DHE probe; assay type: cell-based, human; conditions: 10 μM, 4 h
Summary of the method: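 HeLa seeded at 0.75 × 10^6 cells per six‑well plate well, grown overnight, then treated 4 h at 10 μM. Cells trypsinised, washed with ice‑cold PBS and spun at 1200 rpm, 5 min, 4 °C. Probe‑stained cells analysed by flow cytometry, approximately 20,000 cells per sample.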

[9] = system: MEF-Bax/Bak^+/+ and MEF-Bax/Bak^−/− cell lines; assay: Cytotoxicity in MEF-Bax/Bak+/+ versus MEF-Bax/Bak−/− cells; assay type: cell-based, murine
A2780 = assay: 72 h crystal violet; assay type: cell-based, human; conditions: read-out: IC50 (CV assay) A2780; 72 h CV assay
Summary of the method: as §2

[10] = system: PARP, p53, cleaved caspase 3 in HeLa cells; assay: Western blot of apoptosis-related marker proteins; assay type: cell-based, human; conditions: 24 h
Summary of the method: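 ~2 million HeLa per 60 mm dish, grown to 80–90% confluency, treated 24 h at 10, 20 or 40 μM. Lysed in RIPA buffer with protease inhibitors. Membranes blocked with 2% skim milk in 0.1% Tween 20 for 30 min. Primary antibody 1:1000 overnight at 4 °C; HRP secondary antibody.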

A2780cis = assay: MTT assay, 72 h continuous exposure, cisplatin-resistant A2780Cis cells; assay type: cell-based, human
Summary of the method: as §1

## Cc1ccc(C(C)C)cc1.O=C(C=C([O-])C(F)(F)F)[c-]1cccc1.[Cl-].[Fe+2].[Ru+2].c1cc[cH-]c1 [Compound 1, [(η^6-p-cymene)Ru(1,1,1-trifluoro-4-oxo-4-ferrocenyl-but-2-en-2-olate)Cl]]
[1]
  Ru in mitochondria relative to Pt in mitochondria of cisplatin-treated cells: ~ 4 fold
HeLa [2]; HeLa cells, 72 h MTT
  fold higher potency compared to oxaliplatin: 1.6 fold
HeLa [2]; read-out: IC50 HeLa, 72 h continuous exposure, MTT assay
  IC50: 1.3 ± 0.3 µM
ΔΨm of HeLa cells
  effect on ΔΨm (JC-1 red/green): dramatic decrease in ΔΨm
ROS level in HeLa cells
  intracellular ROS level (H2DCF-DA): significant increase in ROS
[3]
  effect on SIVP angiogenesis (SIVP area, number of compartments): dose-dependent antiangiogenic effects
[4]; after 24 h
  intact compound remaining in RPMI-1640 with 10% FBS: ~45%
[4]; after 72 h
  intact compound remaining in RPMI-1640 with 10% FBS: ~7%
[4]; up to 8 h, 37 °C, UPLC
  decomposition in RPMI-1640 with 10% FBS: < 20%
ER of HeLa cells
  ER dilation and vacuole formation: ER dilation and/or vacuole formation were not observed
HeLa [5]; HeLa and A2780, 72 h
  IC50 from CV assay compared to IC50 from MTT assay: ~ 3 fold
HeLa [5]; read-out: IC50 (CV assay) HeLa, 72 h CV assay
  IC50: 4.4 ± 1.7 µM
HeLa cells [6]; 4 h
  fold higher accumulation than 3: 3.5 fold
  times lower cellular accumulation compared to 4: 1.6 times
  whole cell uptake: 57 ± 9.7 pmol/10^6 cells
HeLa cells [6]; 4 h exposure
  whole cell uptake: 57.0 ± 9.7 picomole Ru/10^6 cells
HeLa cells [7]; 10 μM
  AV^−/PI^+ cells (necrosis): 9%
HeLa cells [7]; 20 μM
  AV^−/PI^+ cells (necrosis): 15.4%
[8]
  level of O2•− radicals relative to untreated control: ~ 19 fold
[9]
  IC50 in MEF-Bax/Bak^−/− compared to MEF-Bax/Bak^+/+ cells: statistically similar
A2780
  IC50: 7.2 ± 0.3 µM
[10]; cisplatin 10 μM, 1 at 1/4 × IC50 to IC50
  apoptosis markers (PARP cleavage, p53, cleaved caspase 3): none of these apoptosis markers were upregulated
[10]; western blot
  PARP level: significant upregulation of PARP
A2780cis; RF = IC50 in A2780Cis/IC50 in A2780
  RF (A2780): 1.2
A2780cis; read-out: IC50 A2780cis, 72 h continuous exposure, MTT assay
  IC50: 3.1 ± 0.1 µM
